Source: ChEMBL document CHEMBL4190227, “Syntheses, toxicities and anti-inflammation of H2S-donors based on non-steroidal anti-inflammatory drugs” (Eur J Med Chem, 2017)
pIC50: −log10 of the molar value. Calls of active or inactive are those of the source. The calls are words filed in the database; no cut-off is given here.

Assays:
HepG2 = experiment: Cytotoxicity against human HepG2 cells assessed as reduction in cell survival after 24 hrs by MTT assay; type: cell-based; conditions: HepG2, 24 h
L02 = experiment: Cytotoxicity against human LO2 cells assessed as reduction in cell survival after 24 hrs by MTT assay; type: cell-based; conditions: L02, 24 h
Danio rerio [1] = organism: Danio rerio; experiment: Toxicity in AB zebrafish embryo assessed as reduction in number of embryos alive at 120 hrs post fertilization by dissecting light microscopic analysis; type: organism-based; conditions: in vivo
Method in brief: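 Wild-type AB embryos, 100 per group split into three replicates, one per well in 200 μL test solution, plates sealed; DMF vehicle control (1:1000); mortality recorded at 24–168 hpf intervals; three independent experiments, mean ± SD.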

Danio rerio [2] = organism: Danio rerio; experiment: Toxicity in AB zebrafish embryo assessed as effect on hatching rate of embryos at 0.5 to 1 uM measured at 48 hrs post fertilization by dissecting light microscopic analysis; type: organism-based; conditions: in vivo
Method in brief: (§1)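 AB embryos exposed from 4 to 72 hpf to compound (0.5–20 μM) or DMF vehicle (1:1000), one embryo per well; hatch rate scored at 48 hpf; n=100 per group in three replicates; three independent experiments, mean ± SD.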

Danio rerio [3] = organism: Danio rerio; experiment: Toxicity in AB zebrafish embryo assessed as reduction in hatching rate of embryos at 5 to 20 uM measured at 48 hrs post fertilization by dissecting light microscopic analysis; type: organism-based; conditions: in vivo; method in brief: as §1
Danio rerio [4] = organism: Danio rerio; experiment: Toxicity in AB zebrafish embryo assessed as reduction in embryonic spontaneous movement frequency per minute at 0.5 uM measured at 24 hrs post fertilization by stereoscopic dissecting light microscopic analysis; type: organism-based; conditions: in vivo
Method in brief: (§2)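 AB embryos exposed from 4 to 24 hpf to compound (0.5–20 μM) or DMF vehicle (1:1000); ten embryos per group chosen randomly; spontaneous movement recorded under stereoscopic dissecting microscope, frequency per min counted at 24 hpf; three independent experiments, mean ± SD.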

Danio rerio [5] = organism: Danio rerio; experiment: Effect on locomotor activity in wild type AB zebrafish larvae assessed as decrease in total swimming distance at 10 uM measured for 5 mins at 144 hrs post fertilization by visible light test; type: ADME, organism-based; conditions: in vivo
Danio rerio [6] = organism: Danio rerio; experiment: Effect on locomotor activity in wild type AB zebrafish larvae assessed as decrease in total swimming distance at 0.5 to 1 uM measured for 5 mins at 144 hrs post fertilization by visible light test; type: ADME, organism-based; conditions: in vivo
[7] = target: T1, Nitric oxide synthase, inducible (Mus musculus) (UniProt P29477); experiment: Inhibition of iNOS in mouse RAW264.7 cells assessed as reduction in LPS-induced NO production administered for 24 hrs post LPS induction by Griess method; type: cell-based
T1 sequence (whole entry): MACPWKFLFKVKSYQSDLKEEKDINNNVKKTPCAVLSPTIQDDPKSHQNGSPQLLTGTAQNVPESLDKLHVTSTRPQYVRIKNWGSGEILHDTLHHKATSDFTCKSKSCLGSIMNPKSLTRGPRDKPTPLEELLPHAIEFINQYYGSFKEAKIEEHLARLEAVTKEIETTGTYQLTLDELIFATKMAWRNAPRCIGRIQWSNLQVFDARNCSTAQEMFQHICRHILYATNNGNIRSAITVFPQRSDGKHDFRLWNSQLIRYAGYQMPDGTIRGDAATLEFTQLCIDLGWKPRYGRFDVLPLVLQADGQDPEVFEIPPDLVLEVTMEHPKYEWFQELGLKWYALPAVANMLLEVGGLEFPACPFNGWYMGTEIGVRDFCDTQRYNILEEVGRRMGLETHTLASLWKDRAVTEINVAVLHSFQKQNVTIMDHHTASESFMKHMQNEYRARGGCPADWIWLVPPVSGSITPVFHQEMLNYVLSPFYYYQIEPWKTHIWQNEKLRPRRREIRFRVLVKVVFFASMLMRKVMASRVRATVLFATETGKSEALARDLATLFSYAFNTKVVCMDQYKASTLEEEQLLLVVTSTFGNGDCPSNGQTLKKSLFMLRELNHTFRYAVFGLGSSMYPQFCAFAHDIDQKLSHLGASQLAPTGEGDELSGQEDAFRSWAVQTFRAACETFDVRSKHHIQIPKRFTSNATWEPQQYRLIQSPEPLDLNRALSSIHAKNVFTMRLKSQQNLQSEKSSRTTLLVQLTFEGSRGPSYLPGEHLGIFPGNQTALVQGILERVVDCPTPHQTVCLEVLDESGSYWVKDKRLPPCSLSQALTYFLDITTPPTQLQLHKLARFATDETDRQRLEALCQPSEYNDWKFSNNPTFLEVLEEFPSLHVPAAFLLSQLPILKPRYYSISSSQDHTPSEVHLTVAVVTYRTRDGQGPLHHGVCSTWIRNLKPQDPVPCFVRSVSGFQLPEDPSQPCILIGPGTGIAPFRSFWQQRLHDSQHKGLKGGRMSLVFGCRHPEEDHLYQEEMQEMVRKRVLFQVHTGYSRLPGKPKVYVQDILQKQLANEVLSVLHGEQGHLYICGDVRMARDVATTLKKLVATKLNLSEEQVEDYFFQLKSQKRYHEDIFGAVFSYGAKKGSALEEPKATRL
Method in brief: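 RAW264.7 cells stimulated with LPS 1 μg/mL for 4 h, then compound (10, 50, 100 μM) for 24 h; culture medium reacted with Griess reagents I and II, absorbance 570 nm; nitrite from sodium nitrite standard curve (0–100 μM in medium); four independent experiments, mean ± SD.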

RAW264.7 [8] = experiment: Antiinflammatory activity in mouse RAW264.7 cells assessed as reduction in LPS-induced TNFalpha levels incubated for 24 hrs post LPS induction by ELISA; type: functional, cell-based
Method in brief: (§3)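 LPS (1 μg/mL) for 4 h, then compound at 10, 50, 100 μM for 24 h; cells lysed in RIPA, spun 12,000×g 10 min, protein normalised by BCA to 0.1 mg/mL; target (TNF-α, HO-1, IL-10 or COX-2) quantified by sandwich ELISA kit with mouse-specific polyclonal antibodies; four independent experiments.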

RAW264.7 [9] = experiment: Antiinflammatory activity in mouse RAW264.7 cells assessed as increase in IL10 levels at 10 to 100 uM measured after 24 hrs in absence of LPS by ELISA; type: functional, cell-based
Method in brief: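 Macrophages exposed 24 h to 10, 50, 100 μM without LPS; lysates (RIPA, 12,000×g spin) normalised by BCA to 0.1 mg/mL protein; IL-10 measured by mouse-specific sandwich ELISA kit; four independent experiments, mean ± SD.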

RAW264.7 [10] = experiment: Antiinflammatory activity in mouse RAW264.7 cells assessed as increase in LPS-induced HO-1 expression incubated for 24 hrs post LPS induction by ELISA; type: functional, cell-based; method in brief: as §3
RAW264.7 [11] = experiment: Antiinflammatory activity in mouse RAW264.7 cells assessed as increase in LPS-induced HO-1 expression at 100 uM incubated for 24 hrs post LPS induction by ELISA relative to contol; type: functional; method in brief: as §3
RAW264.7 [12] = experiment: Inhibition of LPS-induced COX2 expression in mouse RAW264.7 cells at 10 to 100 uM incubated for 24 hrs post LPS induction by ELISA; type: functional, cell-based; method in brief: as §3
Danio rerio [13] = organism: Danio rerio; experiment: Toxicity in AB zebrafish embryo assessed as reduction in hatching rate of embryos measured at 48 hrs post fertilization by dissecting light microscopic analysis; type: organism-based; conditions: in vivo; method in brief: as §1
Danio rerio [14] = organism: Danio rerio; experiment: Toxicity in AB zebrafish embryo assessed as reduction in embryonic spontaneous movement frequency per minute measured at 24 hrs post fertilization by stereoscopic dissecting light microscopic analysis; type: organism-based; conditions: in vivo; method in brief: as §2

SMILES: CC(C)Cc1ccc(C(C)C(=O)Oc2ccc(C(N)=S)cc2)cc1 (configuration not stated)
- pIC50 (HepG2): 4.05
- pIC50 (L02): 3.66
- Activity (Danio rerio [1]): Dose-dependent effect
- Activity (Danio rerio [2]): Non-Toxic
- Activity (Danio rerio [3]): Toxic
- Activity (Danio rerio [4]): Non-Toxic
- Activity (Danio rerio [5]): Toxic
- Activity (Danio rerio [6]): Non-Toxic
- inhibition [7]: Dose-dependent effect
- Activity (RAW264.7 [8]): Dose-dependent effect
- Activity (RAW264.7 [9]): Active
- Activity (RAW264.7 [10]): Dose-dependent effect
- fold change (FC) (RAW264.7 [11]): >3
- inhibition (RAW264.7 [12]): Active
- Activity (Danio rerio [13]): Dose-dependent effect
- Activity (Danio rerio [14]): Dose-dependent effect

SMILES: CC(=O)Nc1ccc(OC(=O)CCCCC2CCSS2)cc1 (configuration not stated)
- pIC50 (HepG2): 3.02
- pIC50 (L02): 2.75
- Activity (Danio rerio [1]): Dose-dependent effect
- Activity (Danio rerio [2]): Non-Toxic
- Activity (Danio rerio [3]): Toxic
- Activity (Danio rerio [4]): Non-Toxic
- Activity (Danio rerio [5]): Toxic
- Activity (Danio rerio [6]): Non-Toxic
- inhibition [7]: Dose-dependent effect
- Activity (RAW264.7 [8]): Dose-dependent effect
- Activity (RAW264.7 [9]): Active
- Activity (RAW264.7 [10]): Dose-dependent effect
- fold change (FC) (RAW264.7 [11]): <=2
- inhibition (RAW264.7 [12]): Active
- Activity (Danio rerio [13]): Dose-dependent effect
- Activity (Danio rerio [14]): Dose-dependent effect
